Source: PubChem (several laboratories)
UBC13 polyUb: blocks human UBC13 polyubiquitin chain formation. actives 0.47% (n = 330,000). P61088. inhibition, % at 20 µM. TR-FRET; in the data active means inhibition above about 45%, passing the limit was not always enough
Target sequence (P61088 whole entry, looked up): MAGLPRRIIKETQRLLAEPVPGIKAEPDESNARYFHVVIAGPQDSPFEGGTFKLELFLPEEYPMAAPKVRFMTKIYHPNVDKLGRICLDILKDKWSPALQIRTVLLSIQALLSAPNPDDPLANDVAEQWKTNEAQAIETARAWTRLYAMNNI
Granule exo inh: lytic granule exocytosis inhibition; actives 0.66% (n = 360,000); inhibition, % at 10 µM; AID 651702; TALL-104 LAMP-1 surface exposure, flow cytometry; cells stimulated with thapsigargin and PMA;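 active means inhibition above about 55%, limit read from the data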
hiPSC survival: increases survival of single human iPS cells. actives 0.044% (n = 360,000). hiPSC single-cell survival, ATPlite luminescence; 100% = ROCK inhibitor wells, 0% = DMSO. survival enhancement, % at 20 µM; in the data active means survival enhancement above about 18%;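 further: cells exposed to compounds for 16 hours before the ATP read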
Apaf1 inhib: blocks human Apaf-1 apoptosome activity; O14727; reconstituted apoptosome caspase-3 activity, DEVD-Rh110 fluorescence; inhibition, % at 20 µM; actives 0.71% (n = 330,000); active means inhibition of at least 40% at 20 µM
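Material: cell-free apoptosome with Apaf-1, procaspase-3 and caspase-9; Buffer or medium: Hepes pH 7.5 with detergent and BSA; Reagent: cytochrome c trigger plus (Z-DEVD)2-Rh110 caspase-3 substrate; Times: compound with Apaf-1, dATP, procaspase-3 30 min, then 50 min reaction, room temperature; Technique: Rh110 fluorescence intensity.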
MPTP block: inhibitors of mitochondrial permeability transition pore; isolated mouse mitochondria, Ca2+ swelling absorbance, 30 min; inhibition, % at 10 µM; actives 1.4% (n = 360,000);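 active means inhibition of 50% or more, scaled per plate between neutral and stimulator controls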
MIN6 prolif-1: induces beta-cell replication in MIN6 cells; MIN6 cells proliferation, ATPlite luminescence, 48 h; cells starved in 0.2% serum; 100% = growth in 10% serum; proliferation, % at 10 µM; actives 0.29% (n = 330,000);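 active means compounds whose signal lies at least 3.5 SD above the mean of all wells on their plate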
MIN6 prolif-2: MIN6 beta-cell replication induction, confirmed; shares compounds with MIN6 prolif-1; proliferation increase, % at 50 µM; MIN6 beta-cell proliferation, ATPlite luminescence, 48 h; cells kept in 0.2% serum; scaled between 0.2% and 10% serum; 920 tested, under 10 active; AID 463095;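 active means proliferation increase above 40% at any of the four tested concentrations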
A number is an active result; . = inactive; ? = inconclusive; / = no result given. Only some compounds are listed: those with a hit (about 3% of all), similar ones and a draw of the others.

SMILES	UBC13 polyUb	Granule exo inh	hiPSC survival	Apaf1 inhib	MPTP block	MIN6 prolif-1	MIN6 prolif-2
COc1ccc(CCNCc2cc3ccc(C)cc3[nH]c2=O)cc1OC	.	.	.	.	.	.	/
c1cc2c3c(cccc3c1)C(N1CCCCCC1)=N2	.	.	.	.	.	.	/
C#CCOCCOCCOCCNc1nc(N2CCN(C(=O)[C@H](CCCCN)n3cc(C(N)CO)nn3)CC2)nc(N2CCN(C(=O)[C@H](CCC(=O)O)n3cc(C(N)CC(C)C)nn3)CC2)n1 (some centres not stated)	.	/	/	.	/	.	/
COc1ccc(CCNC(=O)CNC(=O)c2ccc(Br)o2)cc1OC	.	.	.	.	.	13	.
COc1ccc(OC)c(-c2csc(NC(=O)c3ccc(OCC4CCCO4)cc3)n2)c1 (configuration not stated)	.	.	.	.	.	.	/
O=c1cc(CO)oc(C(Nc2ccccn2)c2cccc(F)c2)c1O (configuration not stated)	.	.	.	.	.	.	/
COc1ccc(CNC(=O)CN(CCC(C)C)S(=O)(=O)c2ccc3c(c2)OCCO3)cc1	.	.	.	.	.	5.3	.
COc1cc2c(cc1OC)CN(C(=O)CN1CCN(S(=O)(=O)c3ccccc3)CC1)CC2	.	.	.	.	.	.	/
Cc1nn(-c2ccccc2)c2sc(-c3nnc(SCC(=O)O)o3)cc12	.	.	.	.	.	5.1	.
C/C(CCN1CCc2nc(-c3ccccc3)c(-c3ccccc3)cc2C1)=N\OC[C@@H](C)[C@H](OCc1ccccc1)C(C)C	.	/	/	47	/	.	/
COc1ccc2c(Cl)c(C(=O)N/N=C/c3cccnc3)sc2c1	.	.	.	.	.	15	.
OC[C@@H]1CC[C@@H](Cc2ccc(-c3ccccc3)cc2)O1	/	.	.	.	.	/	/
CCSc1nc(N)c(C#N)c(-c2ccco2)c1C#N	.	.	.	.	.	14	.
CC(C)c1nc(CN2CCCCC2)cc(=O)[nH]1	.	.	.	.	.	8.9	.
CCn1ccnc1CN(C)Cc1cn(-c2cccc(C)c2)nc1-c1cccc(F)c1	.	.	.	.	.	.	/
CC(C)C[C@@H](CN1CCC[C@@H]1CN1C(=O)C(=O)NC[C@@H]1Cc1ccccc1)N1C[C@H](Cc2ccccc2)N(CC2CCCCC2)C(=O)C1=O	/	.	.	/	.	/	/
Cc1noc(C)c1NC(=O)N(C)C[C@@H]1Oc2c(NC(=O)c3ccncc3)cccc2C(=O)N([C@H](C)CO)C[C@@H]1C	.	.	.	.	.	.	/
O=Cc1cn[nH]c1-c1ccccc1	.	.	.	.	.	.	/
CCOc1ccc2ncc(S(=O)(=O)c3ccccc3)c(N3CCC4(CC3)OCCO4)c2c1	.	/	/	.	/	0.0	.
CN(CC(=O)Nc1c(Cl)cccc1Cl)C(=O)c1ccccc1-c1nc2ccccc2s1	.	.	.	.	.	13	.
Fc1ccc(-c2csc3ncnc(N4CCN(Cc5ccccc5)CC4)c23)cc1	.	.	.	.	.	.	/
Cc1ccccc1Nc1nc(N)nc(COC(=O)[C@@H](NC(=O)c2ccccc2Cl)C(C)C)n1	.	.	.	.	.	.	/
CC(C)Oc1cccc(C(=O)Nc2nnc([C@@H]3C[C@H](O)[C@@H](CO)O3)s2)c1	/	.	.	/	.	/	/
CCN(CC)c1ccc(C(=C2C=CC(=[N+](CC)CC)C=C2)c2ccccc2)cc1	/	.	.	/	.	/	/
COc1ccccc1N1CCN(C(=O)CN(C)S(=O)(=O)c2ccc3c(c2)c(=O)n(C)c(=O)n3C)CC1	.	.	.	.	.	6.9	.
SMILES	UBC13 polyUb	Granule exo inh	hiPSC survival	Apaf1 inhib	MPTP block	MIN6 prolif-1	MIN6 prolif-2
O=C(O)CCCCCn1c(SCC(=O)c2ccc(O)c(O)c2)nc2ccsc2c1=O	.	.	.	.	.	.	/
CN1CCN(P(=O)(c2ccccc2)c2nc3ccccc3s2)CC1 (configuration not stated)	.	.	.	.	.	5.9	.
Cc1ccc(-c2csc(NC(=O)c3ccc(-c4ccccc4)cc3)n2)o1	.	.	.	.	.	.	/
CC(C)CSc1nc(N2CCOCC2)c2c(c1C#N)CC(C)(C)SC2	.	.	.	.	.	.	/
COc1nnc(-c2ccc(N3CCCCC3)c(NC(=O)COc3ccccc3)c2)c2ccccc12	/	.	.	/	.	/	/
COC(=O)C1=C(C)N(Cc2ccccc2)C(=S)N[C@H]1c1cccc(F)c1	.	.	.	.	.	.	/
COc1ccc(/C=N/n2cnc3c([nH]c4ccccc43)c2=O)cc1COc1ccccn1	.	/	/	.	/	8.3	.
O=C1NC[C@@H](CCCCN2CCN(Cc3ccccc3)C(=O)C2=O)N(CC2CCCCC2)C1=O	/	.	.	/	.	/	/
O=C(NCc1ccco1)c1c(O)c2cccc3c2n(c1=O)CCC3	?	.	.	.	.	8.8	.
O=c1cc(-c2ccc(O)cc2)oc2cc(O)c(C3OC(CO)C(O)C(O)C3O)c(O)c12 (configuration not stated)	.	.	.	.	.	9.0	.
CCCCCc1cc(=O)oc2c(C(CCN3CCN(c4ccccc4)CC3)c3ccc4c(c3)OCO4)c(OC)cc(OC)c12 (configuration not stated)	.	.	.	.	.	.	/
O=C1C(Nc2ccc(O)cc2)=C/C(=N/S(=O)(=O)c2cccs2)c2ccccc21	/	57	.	/	.	/	/
O=C(COc1ccccc1F)OCC(=O)c1ccc([N+](=O)[O-])cc1	.	.	.	.	.	.	/
Cc1ccc(C(=O)OCC(=O)NC2CCCC2)cc1	.	.	.	.	.	.	/
CCCOC(=O)C1NC(=O)N2C(C(=O)OCCC)C(C)(C)S[C@H]12 (some centres not stated)	.	.	23	.	.	.	/
Cn1c(CCNC(=O)c2ccccc2F)nnc1SCC(=O)Nc1nncs1	.	.	.	.	.	.	/
C/C(=N/NC(=O)c1ccc(Br)s1)c1ccncc1	.	.	.	.	.	15	.
COc1cccc(NC(=O)CN(C)C(=O)c2cn(-c3ccccc3)nc2-c2cccnc2)c1	.	.	.	.	.	9.5	.
O=C(Nc1ccc(-c2ccco2)cc1)C1CCCN(Cc2ccc(CO)o2)C1 (configuration not stated)	.	.	.	.	.	11	.
CCOC(=O)C1=C(C)NC(=O)NC1c1ccc(OC(=O)c2ccco2)c(OC)c1 (configuration not stated)	.	.	.	.	.	4.7	.
CCn1c(=O)[nH]c(=O)c2c(N)c(C(=O)c3cc(F)ccc3F)sc21	.	.	.	.	.	9.1	.
CCc1nc2ccc(C(=O)NCCOc3ccc(OC)cc3)cn2c1N(C=O)Cc1ccc(OC)cc1	/	.	.	/	.	/	/
CN(C(=O)C1CCCC1)C1CCS(=O)(=O)C1 (configuration not stated)	.	.	.	.	.	.	/
O=C(NC1CC1)c1ccc2sc([C@H]3C[C@H](O)[C@@H](CO)O3)nc2c1	/	.	.	/	.	/	/
CN1CCN(CC(O)COC(c2ccccc2)c2ccccc2)CC1 (configuration not stated)	.	.	.	.	.	8.2	.
COCCNC(=O)C1(C)CCCN(Cc2sc(C)nc2C)C1 (configuration not stated)	/	.	.	/	.	/	/
